The compounds below were run against Multidrug resistance-associated protein 1 (Homo sapiens, UniProt P33527) (assay: Inhibition of MRP1 in human 2008/MRP1 cells assessed as potentiation of doxorubicin-induced cytotoxicity by measuring cell survival at 2 uM after 5 days by MTS assay relative to control). Settings: 120 h.
Format: cell-based
Method in brief: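 2008/MRP1 cells (retroviral human MRP1 transfectant; RPMI 1640, 10% FBS) at 4,000 per well, with 100 nM doxorubicin plus crude, unpurified click products in DMSO: 2 µM in the primary screen, 1 µM in the secondary. Incubated 5 days at 37 °C. MTS/PMS added for 2 h at 37 °C, absorbance read at 490 nm. % survival is relative to wells without DOX or product. Run in triplicate, at least three experiments.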

Multidrug resistance-associated protein 1, sequence (P33527 whole entry): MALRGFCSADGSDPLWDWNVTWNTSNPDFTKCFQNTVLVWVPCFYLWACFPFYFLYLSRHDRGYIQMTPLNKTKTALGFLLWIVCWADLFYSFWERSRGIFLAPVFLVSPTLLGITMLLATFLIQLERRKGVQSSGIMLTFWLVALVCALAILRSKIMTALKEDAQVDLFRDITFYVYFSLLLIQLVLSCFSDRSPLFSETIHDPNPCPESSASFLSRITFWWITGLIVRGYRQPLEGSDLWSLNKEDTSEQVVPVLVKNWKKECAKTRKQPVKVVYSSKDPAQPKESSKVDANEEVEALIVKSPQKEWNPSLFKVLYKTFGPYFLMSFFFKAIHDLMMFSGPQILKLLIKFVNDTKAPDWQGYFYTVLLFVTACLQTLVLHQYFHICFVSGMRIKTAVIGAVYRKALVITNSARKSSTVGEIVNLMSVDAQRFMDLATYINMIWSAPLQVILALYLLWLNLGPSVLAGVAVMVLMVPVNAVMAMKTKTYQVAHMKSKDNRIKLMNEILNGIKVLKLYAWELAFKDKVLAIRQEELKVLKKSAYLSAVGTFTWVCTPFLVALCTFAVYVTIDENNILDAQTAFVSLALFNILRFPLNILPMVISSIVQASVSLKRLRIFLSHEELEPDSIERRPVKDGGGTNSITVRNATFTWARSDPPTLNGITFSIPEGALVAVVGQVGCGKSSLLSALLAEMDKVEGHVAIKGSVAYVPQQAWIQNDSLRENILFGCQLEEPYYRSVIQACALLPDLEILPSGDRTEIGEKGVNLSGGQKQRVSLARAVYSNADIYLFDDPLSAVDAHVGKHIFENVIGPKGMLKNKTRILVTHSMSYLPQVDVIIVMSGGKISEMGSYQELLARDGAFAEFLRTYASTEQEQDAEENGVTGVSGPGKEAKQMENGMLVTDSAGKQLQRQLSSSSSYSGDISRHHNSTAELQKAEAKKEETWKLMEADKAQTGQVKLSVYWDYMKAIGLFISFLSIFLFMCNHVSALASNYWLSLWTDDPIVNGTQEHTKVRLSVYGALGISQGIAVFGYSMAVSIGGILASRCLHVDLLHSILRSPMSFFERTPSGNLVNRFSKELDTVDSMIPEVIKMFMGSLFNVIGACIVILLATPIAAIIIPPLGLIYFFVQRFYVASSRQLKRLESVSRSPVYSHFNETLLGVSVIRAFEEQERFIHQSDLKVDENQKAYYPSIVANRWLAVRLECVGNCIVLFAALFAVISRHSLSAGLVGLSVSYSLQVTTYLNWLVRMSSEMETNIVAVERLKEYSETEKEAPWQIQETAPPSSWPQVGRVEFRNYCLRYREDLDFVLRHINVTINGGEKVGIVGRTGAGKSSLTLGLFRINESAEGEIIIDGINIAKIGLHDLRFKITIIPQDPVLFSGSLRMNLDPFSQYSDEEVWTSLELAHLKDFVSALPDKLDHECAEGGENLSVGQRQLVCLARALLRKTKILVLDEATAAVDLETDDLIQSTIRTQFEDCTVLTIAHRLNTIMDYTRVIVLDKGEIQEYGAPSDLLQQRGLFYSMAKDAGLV

How did the Survival turn out when `COc1cccc(COc2c(-c3ccc(OCCOCCn4cc(CCCOc5ccc(-c6cc(=O)c7cc(F)ccc7o6)cc5)nn4)cc3)oc3ccccc3c2=O)c1` was run?
The Survival was 86%.

For `O=c1cc(-c2ccccc2)oc2cc(OCCn3cc(-c4ccc(-c5cn(CCOc6ccc7occ(-c8ccccc8)c(=O)c7c6)nn5)cc4)nn3)ccc12`, which Survival is on record?
Its Survival is 87%.

For `O=c1cc(-c2ccccc2)oc2cc(OCCOCCOCCn3cc(COCCOc4ccc5c(=O)cc(-c6ccccc6)oc5c4)nn3)ccc12`, which Survival is on record?
The Survival was 60%.

Which Survival does the source give for `O=c1cc(-c2ccccc2)oc2cc(OCCOCCOCCn3cc(CN(Cc4cn(CCOCCOCCOc5ccc6c(=O)cc(-c7ccccc7)oc6c5)nn4)Cc4cn(CCOCCOCCOc5ccc6c(=O)cc(-c7ccccc7)oc6c5)nn4)nn3)ccc12` here?
Its Survival is 77%.

For `O=c1cc(-c2ccccc2)oc2cc(OCCCCc3cn(CCOCCOc4ccc(-c5cc(=O)c6cc(F)ccc6o5)cc4)nn3)ccc12`, which Survival is on record?
The Survival was 52%.

For `CN(CCN(C)Cc1cn(CCOCCOCCOc2ccc(-c3cc(=O)c4cc(F)ccc4o3)cc2)nn1)Cc1cn(CCOCCOCCOc2ccc(-c3cc(=O)c4cc(F)ccc4o3)cc2)nn1`, which Survival is on record?
The Survival was 79%.

Which Survival does the source give for `COc1cccc(COc2c(-c3ccc(OCCCCc4cn(CCOCCOCCOc5ccc(-c6cc(=O)c7ccccc7o6)cc5)nn4)cc3)oc3ccccc3c2=O)c1` here?
The Survival was 58%.

Which Survival does the source give for `O=c1cc(-c2ccc(OCCOCCn3cc(CCCOc4ccc(-c5cc(=O)c6cc(F)ccc6o5)cc4)nn3)cc2)oc2ccccc12` here?
Its Survival is 93%.

With `O=c1cc(-c2ccc(OCCOCCn3cc(CN(Cc4cn(CCOCCOc5ccc(-c6cc(=O)c7ccccc7o6)cc5)nn4)Cc4cn(CCOCCOc5ccc(-c6cc(=O)c7ccccc7o6)cc5)nn4)nn3)cc2)oc2ccccc12` as the compound, how does the Survival read?
Its Survival is 82%.

Which Survival does the source give for `C#CCCCOc1ccc(-c2nc3ccccc3c(=O)[nH]2)cc1` here?
Its Survival is 86%.

How did the Survival turn out when `O=c1cc(-c2ccccc2)oc2cc(OCCOCCn3cc(CCCOc4ccc(-c5cc(=O)c6cc(F)ccc6o5)cc4)nn3)ccc12` was run?
The Survival was 111%.

`O=c1c(OCc2ccccc2)c(-c2cccc(OCCOCCn3cc(-c4cccc(-c5cn(CCOCCOc6cccc(-c7oc8ccccc8c(=O)c7OCc7ccccc7)c6)nn5)c4)nn3)c2)oc2ccccc12` was tested. Which Survival did it give?
The Survival was 89%.

`O=c1cc(-c2ccc(OCCCc3cn(CCOCCOc4ccc(-c5cc(=O)c6cc(F)ccc6o5)cc4)nn3)cc2)oc2cc(F)ccc12` was tested. Which Survival did it give?
The Survival was 55%.

For `COc1cccc(COc2c(-c3ccc(OCCCCc4cn(CCOCCOCCOc5ccc6c(=O)cc(-c7ccccc7)oc6c5)nn4)cc3)oc3ccccc3c2=O)c1`, which Survival is on record?
Its Survival is 78%.

`O=c1c(OCc2ccccc2)c(-c2ccc(OCCOCCn3cc(CN4CCN(Cc5cn(CCOCCOc6ccc(-c7oc8ccccc8c(=O)c7OCc7ccccc7)cc6)nn5)CC4)nn3)cc2)oc2ccccc12` was tested. Which Survival did it give?
Its Survival is 58%.

How did the Survival turn out when `C#CCCCOc1ccc(-c2cc(=O)c3ccc(F)cc3o2)cc1` was run?
Its Survival is 79%.

With `O=c1cc(-c2ccc(OCCOCCOCCn3cc(CCCOc4ccc(-c5cc(=O)c6cc(F)ccc6o5)cc4)nn3)cc2)oc2ccccc12` as the compound, how does the Survival read?
Its Survival is 79%.

For `Cc1ccc2oc(-c3ccc(OCCOCCOCCn4cc(CCCOc5ccc6c(=O)cc(-c7ccccc7)oc6c5)nn4)cc3)cc(=O)c2c1`, which Survival is on record?
The Survival was 55%.

How did the Survival turn out when `C#CCN(C)CCN(C)CC#C` was run?
The Survival was 87%.

With `O=c1c(OCc2ccccc2)c(-c2ccc(OCCOCCOCCn3cc(-c4cccc(-c5cn(CCOCCOCCOc6ccc(-c7oc8ccccc8c(=O)c7OCc7ccccc7)cc6)nn5)c4)nn3)cc2)oc2ccccc12` as the compound, how does the Survival read?
The Survival was 80%.

With `O=Cc1ccc(OCCCCc2cn(CCOc3cccc4c(=O)cc(-c5ccccc5)oc34)nn2)cc1` as the compound, how does the Survival read?
Its Survival is 83%.

Which Survival does the source give for `O=c1cc(-c2ccc(OCCCc3cn(CCOc4cccc5c(=O)cc(-c6ccccc6)oc45)nn3)cc2)oc2cc(F)ccc12` here?
The Survival was 77%.

Which Survival does the source give for `Cc1ccc2oc(-c3ccc(OCCCCc4cn(CCOCCOCCOc5ccc(-c6oc7ccccc7c(=O)c6OCc6ccccc6)cc5)nn4)cc3)cc(=O)c2c1` here?
Its Survival is 59%.

How did the Survival turn out when `O=c1cc(-c2ccccc2)oc2cc(OCCCCc3cn(CCOCCOc4ccc(-c5oc6ccccc6c(=O)c5OCc5ccccc5)cc4)nn3)ccc12` was run?
The Survival was 79%.

How did the Survival turn out when `Cc1ccc(C(=O)/C=C/c2ccc(OCCCCc3cn(CCOc4cccc5c(=O)cc(-c6ccccc6)oc45)nn3)cc2)c(O)c1` was run?
Its Survival is 75%.

How did the Survival turn out when `Cc1ccc2oc(-c3ccc(OCCOCCOCCn4cc(CCCOc5ccc(-c6cc(=O)c7cc(F)ccc7o6)cc5)nn4)cc3)cc(=O)c2c1` was run?
The Survival was 82%.

With `O=c1cc(-c2ccc(OCCOCCn3cc(CNc4ccccc4)nn3)cc2)oc2ccc(F)cc12` as the compound, how does the Survival read?
Its Survival is 81%.

For `O=c1[nH]c(-c2ccc(OCCCc3cn(CCOCCOc4ccc(-c5cc(=O)c6cc(F)ccc6o5)cc4)nn3)cc2)nc2ccccc12`, which Survival is on record?
The Survival was 76%.

How did the Survival turn out when `Cc1ccc(C(=O)/C=C/c2ccc(OCCCCc3cn(CCOCCOCCOc4ccc(-c5oc6ccccc6c(=O)c5OCc5ccccc5)cc4)nn3)cc2)c(O)c1` was run?
Its Survival is 71%.

Which Survival does the source give for `O=c1cc(-c2ccc(OCCOCCOCCn3cc(CN(Cc4cn(CCOCCOCCOc5ccc(-c6cc(=O)c7cc(F)ccc7o6)cc5)nn4)Cc4cn(CCOCCOCCOc5ccc(-c6cc(=O)c7cc(F)ccc7o6)cc5)nn4)nn3)cc2)oc2ccc(F)cc12` here?
Its Survival is 77%.

For `COCOc1cc(OCc2ccccc2)c2c(=O)cc(-c3ccc(OCCCc4cn(CCOCCOc5ccc(-c6oc7ccccc7c(=O)c6OCc6cccc(OC)c6)cc5)nn4)cc3)oc2c1`, which Survival is on record?
Its Survival is 79%.

How did the Survival turn out when `O=c1cc(-c2ccccc2)oc2cc(OCCCCc3cn(CCOc4cccc5c(=O)cc(-c6ccccc6)oc45)nn3)ccc12` was run?
Its Survival is 60%.

How did the Survival turn out when `O=C1c2ccccc2C(=O)N1CCc1cn(CCOCCOc2ccc3c(=O)cc(-c4ccccc4)oc3c2)nn1` was run?
The Survival was 51%.

With `C#CCN(CC#C)Cc1ccccc1` as the compound, how does the Survival read?
Its Survival is 81%.

How did the Survival turn out when `COc1cccc(COc2c(-c3ccc(OCCOCCn4cc(CN(Cc5ccccc5)Cc5cn(CCOCCOc6ccc(-c7oc8ccccc8c(=O)c7OCc7cccc(OC)c7)cc6)nn5)nn4)cc3)oc3ccccc3c2=O)c1` was run?
The Survival was 80%.

With `[N-]=[N+]=NCCOCCOc1ccc(-c2oc3ccccc3c(=O)c2OCc2ccccc2)cc1` as the compound, how does the Survival read?
Its Survival is 72%.

For `O=c1cc(-c2ccc(OCCOCCn3cc(CN(Cc4cn(CCOCCOc5ccc(-c6cc(=O)c7cc(F)ccc7o6)cc5)nn4)Cc4cn(CCOCCOc5ccc(-c6cc(=O)c7cc(F)ccc7o6)cc5)nn4)nn3)cc2)oc2ccc(F)cc12`, which Survival is on record?
Its Survival is 76%.

Which Survival does the source give for `Cc1ccc(O)c(C(=O)/C=C/c2ccc(OCCCCc3cn(CCOCCOc4ccc(-c5cc(=O)c6ccccc6o5)cc4)nn3)cc2)c1` here?
The Survival was 60%.

How did the Survival turn out when `O=Cc1ccc(OCCCCc2cn(CCOCCOc3ccc(-c4cc(=O)c5cc(F)ccc5o4)cc3)nn2)cc1` was run?
The Survival was 78%.

`O=c1cc(-c2ccccc2)oc2cc(OCCn3cc(CN(Cc4ccccc4)Cc4cn(CCOc5ccc6occ(-c7ccccc7)c(=O)c6c5)nn4)nn3)ccc12` was tested. Which Survival did it give?
The Survival was 96%.

Which Survival does the source give for `Cc1ccc2oc(-c3ccc(OCCOCCOCCn4cc(CCCCOc5ccc(C=O)cc5)nn4)cc3)cc(=O)c2c1` here?
Its Survival is 72%.

Which Survival does the source give for `O=c1c(OCc2ccccc2)c(-c2ccc(OCCOCCOCCn3cc(CN(Cc4cn(CCOCCOCCOc5ccc(-c6oc7ccccc7c(=O)c6OCc6ccccc6)cc5)nn4)Cc4cn(CCOCCOCCOc5ccc(-c6oc7ccccc7c(=O)c6OCc6ccccc6)cc5)nn4)nn3)cc2)oc2ccccc12` here?
The Survival was 81%.

For `CCc1ccc(O)c(C(=O)/C=C/c2ccc(OCCCCc3cn(CCOCCOc4ccc(-c5cc(=O)c6cc(F)ccc6o5)cc4)nn3)cc2)c1`, which Survival is on record?
The Survival was 80%.

Which Survival does the source give for `O=c1cc(-c2ccc(OCCOCCOCCn3cc(-c4cccc(-c5cn(CCOCCOCCOc6ccc(-c7cc(=O)c8cc(F)ccc8o7)cc6)nn5)c4)nn3)cc2)oc2ccc(F)cc12` here?
Its Survival is 72%.

`Cc1ccc2oc(-c3ccc(OCCOCCOCCn4cc(CNc5ccccc5)nn4)cc3)cc(=O)c2c1` was tested. Which Survival did it give?
Its Survival is 86%.

Reference: ChEMBL document CHEMBL4257575, “Discovery of Novel Flavonoid Dimers To Reverse Multidrug Resistance Protein 1 (MRP1, ABCC1) Mediated Drug Resistance in Cancers Using a High Throughput Platform with "Click Chemistry"” (J Med Chem, 2018)
